Bioassay records deposited in PubChem by several laboratories.
PHOSPHO1 block = inhibitors of human PHOSPHO1 phosphatase; Q8TCT1; recombinant PHOSPHO1, absorbance phosphatase assay; inhibition, % at 13.3 µM; 1.1% of 290,000 active; AID 1565; in the data active = inhibition above about 60%
Target sequence (Q8TCT1 whole entry, looked up): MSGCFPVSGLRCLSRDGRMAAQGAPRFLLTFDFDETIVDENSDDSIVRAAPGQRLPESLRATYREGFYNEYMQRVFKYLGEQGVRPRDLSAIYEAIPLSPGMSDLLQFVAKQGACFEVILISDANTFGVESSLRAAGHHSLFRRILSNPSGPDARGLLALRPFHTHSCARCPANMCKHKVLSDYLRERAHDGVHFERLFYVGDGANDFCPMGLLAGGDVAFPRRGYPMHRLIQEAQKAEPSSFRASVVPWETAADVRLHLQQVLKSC
UBC13 inh = inhibitors of human UBC13 polyubiquitin chain formation; TR-FRET; inhibition, % at 20 µM; 0.47% of 330,000 active; in the data active = inhibition above about 45%, passing the limit was not always enough; inconclusive = no clear call, values can overlap the other calls
procasp7 counter = activates human procaspase-7, counter-screen for procaspase-3 activators | P55210 | recombinant procaspase-7, Ac-DEVD-pNA absorbance 405 nm; D23A/D198A/D206A triple mutant, cannot self-cleave; scale: DMSO 0, 5 µM enzyme 100 | activation, % at 8.5 µM | 0.093% of 330,000 active;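 active = percent activation above the screen-wide mean plus 3 SD, cut at about 25% in these data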
Target sequence (P55210 whole entry D23A/D198A/D206A): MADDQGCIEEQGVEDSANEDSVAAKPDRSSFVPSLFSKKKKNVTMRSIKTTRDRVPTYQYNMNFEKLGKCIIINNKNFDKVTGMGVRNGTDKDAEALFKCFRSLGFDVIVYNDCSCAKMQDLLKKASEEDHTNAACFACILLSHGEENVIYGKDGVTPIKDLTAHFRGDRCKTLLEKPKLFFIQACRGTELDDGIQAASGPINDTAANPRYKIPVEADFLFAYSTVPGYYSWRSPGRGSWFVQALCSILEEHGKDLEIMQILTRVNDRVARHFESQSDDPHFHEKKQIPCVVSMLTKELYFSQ
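Test system: Procaspase-7 triple mutant (PC-7 D3A). Also added: Ac-DEVD-pNA substrate, 400 µM as added. Schedule: 1 h enzyme–compound preincubation and 2 h substrate reaction, both 25 °C. Signal: p-Nitroaniline absorbance at 405 nm, read at 0 and 120 min. Control set: low DMSO alone, high DMSO plus 5 µM PC-7.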
IDE cell activ = activators of human insulin-degrading enzyme in cells; activation, % at 5.96 µM; 0.073% of 340,000 active; HEK cells, FAbeta-B cleavage, fluorescence polarization; 0% vehicle, 100% cell-free pure enzyme wells; P14735;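 active = activation above the mean of all tested compounds plus 3 SD, set per screening campaign, cut at about 17% in these data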
procasp3 activ = procaspase-3 (human) activation; P42574; recombinant procaspase-3 D3A, Ac-DEVD-pNA absorbance 405 nm; AID 463141; 0.11% of 330,000 active; activation, % at 8.5 µM;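 active = activation above the mean of all tested compounds plus 3 SD, cut at about 21% in these data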;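 note: 0% = DMSO alone and 100% = DMSO wells spiked with extra 5 µM PC-3 D3A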
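Test system: Procaspase-3 D3A mutant, all three cleavage aspartates alanine | Dosing: Single dose, 8.5 µM nominal compound, 0.8% DMSO | Schedule: 1 h preincubation, 2 h reaction | Technique: 405 nm absorbance of p-nitroaniline, reads at 0 and 120 min | Repeats: One well per compound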
IDE inh = inhibits human insulin-degrading enzyme in HEK cells; inhibition, % at 5.59 µM; 0.41% of 320,000 active; FAbetaB cleavage, fluorescence polarization; P14735;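 active = percent inhibition above the average of all tested compounds plus 3 SD, set per screening campaign, cut at about 16% in these data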;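 note: IDE supplied by intact live HEK cells; FP after avidin binding of uncleaved biotin substrate so inhibition keeps polarization high; 0% = DMSO wells and 100% = 60 µM reference IDE inhibitor Ii1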
PC3 dual counter = counter-screen for dual procaspase-3/7 activators: human procaspase-3 activation; recombinant PC-3 D3A, Ac-DEVD-pNA absorbance 405 nm; aspartates 9, 28, 175 changed to alanine; 100% = enzyme control; AID 493114; 290 tested, under 10 active; activation, % at 8.5 µM; shares compounds with procasp7 counter;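 active = mean percent activation across triplicates above a set limit taken from the earlier primary procaspase-3 screen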;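 note: 0% = DMSO wells and 100% = DMSO wells with 5 µM added PC-3 D3A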
PC7 dual conf = procaspase-7 (human) activation, dual activator confirmation | shares compounds with procasp7 counter | recombinant procaspase-7, Ac-DEVD-pNA absorbance 405 nm; D23A/D198A/D206A mutant that cannot self-cleave | activation, % at 8.5 µM | 290 tested, under 10 active | AID 493115;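 active = mean activation above a set limit carried over from the earlier primary screen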;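 note: 0% = DMSO only and 100% = DMSO with added 5 µM PC-7 enzyme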
Numbers without * were called inactive; ? = inconclusive; · = no result shown. This is a sample that favours compounds with a hit; in the whole collection about 1.9% have one here.

SMILES	PHOSPHO1 block	UBC13 inh	procasp7 counter	IDE cell activ	procasp3 activ	IDE inh	PC3 dual counter	PC7 dual conf
Cc1cc(C)c(NC(=O)c2cccc3c2C(=O)N(C2CCCCC2)C3)c(C)c1	-17	-15	3	8	5	-3	·	·
COc1ccc(-c2cc(C(F)(F)F)n3nc(C(=O)NCc4ccco4)cc3n2)cc1	-11	10	42*	-3	60*	2	-30	-37
COc1ccc(OC)c(/C=N/NC(=O)c2cc3c(OC)cccc3[nH]2)c1	46	5	38*	5	16	-4	3	3
COc1ccc(CC(=O)Nc2nn(C)c3nc4c(C)cccc4cc23)cc1	28	-1	40*	·	23*	6	-30	-35
COc1ccc(COc2ccccc2C(=O)Nc2ccccn2)cc1[N+](=O)[O-]	-21	4	-3	5	-4	9	·	·
O=C(Nc1sc2c(c1C(=O)NC1CC1)CCCCCC2)c1ccco1	10	2	-4	7	-2	3	·	·
COC(=O)C1=C(C)NC(=O)NC1c1ccc(N2CCC(c3ccccc3)=N2)cc1 (stereo unspecified)	37	24	38*	5	85*	2	-30	-35
CC(=O)c1sc(N/N=C/c2cccc(O)c2)nc1C	-4	5	-10	-13	2	12	·	·
OC(CN1CCCC1)Cn1ccc2ccccc21 (stereo unspecified)	·	10	7	-2	8	4	·	·
COc1cc(C(=O)OCCc2cc3ccccc3c(=O)o2)cc(OC)c1OC	·	3	-2	-8	-2	8	·	·
Cc1ccc(-c2nc3ccccc3c(=O)n2O)cc1	·	1	-6	4	2	5	·	·
Cc1ccc2nc(-c3ccc(NS(=O)(=O)c4ccccc4)cc3)sc2c1	2	13	52*	4	23*	-1	4	3
O=C(CSc1nnc(-c2cccnc2)n1Cc1ccco1)NCc1ccc2c(c1)OCO2	18	7	5	-3	-13	2	·	·
Cc1ccc2nc3c(cc2c1)c(NC(=O)C(C)(C)C)nn3CC(C)C	·	-7	-3	5	-9	3	·	·
O=C(NNC(=O)C1CC(c2cccnc2)=NO1)Nc1ccccc1F (stereo unspecified)	65*	-6	26*	2	-3	3	1	3
N#Cc1c(N)nc2c(c1-c1ccc3c(c1)OCO3)CCc1ccccc1-2	-32	8	30*	1	16	0	-30	-34
CN(C)c1ccc(-c2nn3c(-c4ccccc4Cl)nnc3s2)cc1	30	21	34*	6	-3	4	-29	-35
Cc1cccc(/C=N/NC(=O)c2ccc(NC(=O)c3ccccc3C)cc2)n1	20	-3	34*	2	4	5	0	0
O=c1cc(-c2ccc(O)cc2)oc2ccc3ccccc3c12	·	33	29*	4	22*	1	4	2
Cc1ccc(-n2c(SCC(N)=O)nnc2-c2cccnc2)c(C)c1	5	-3	-4	-5	0	0	·	·
S=C1N(c2ccccc2)CN(CCN2CCOCC2)CN1c1ccccc1	27	8	7	·	12	9	·	·
COc1cc(Cn2c(N)c(C#N)c3nc4ccccc4nc32)cc(OC)c1	18	22	85*	5	91*	1	-29	-35
COc1cccc2cc(-c3nc(-c4cccs4)cs3)c(=O)oc12	47	24	65*	0	17	4	13	4
O=c1c(-c2nc3ccccc3s2)cccn1Cc1ccc(Cl)cc1	24	32	90*	5	123*	5	-29	-36
Cc1ccccc1NC(=O)c1cnn(-c2ccccc2)c1C	45	-10	34*	4	4	6	1	1
SMILES	PHOSPHO1 block	UBC13 inh	procasp7 counter	IDE cell activ	procasp3 activ	IDE inh	PC3 dual counter	PC7 dual conf
Cc1ccc(-n2c(SCC(=O)N3CCCc4ccccc43)nnc2-c2cccnc2)c(C)c1	-13	6	4	-4	4	-1	·	·
CCOc1ccc(N=CC2=C(O)CC(c3ccco3)CC2=O)cc1 (stereo unspecified)	4	0	54*	1	38*	-3	19	13
COc1ccc(/C=N/NC(=O)c2sc3nc(C)cc(C)c3c2N)cc1	27	16	49*	0	19	3	-28	-35
O=c1[nH]c(N/N=C/c2ccc(O)cc2)nc2ccccc12	8	6	34*	-2	27*	2	-2	-1
Clc1c(-c2nnc3n2CCC3)sc2ccccc12	-3	-2	-1	0	-3	4	·	·
COc1ccc2[nH]c(=O)c(CN(C(=O)c3cccnc3)c3ccc(C)cc3C)cc2c1	-27	21	11	-1	-2	2	·	·
Cc1ccc(C(=O)OCC(=O)N(Cc2ccccc2)C(C)C)cc1C	·	15	2	3	7	1	·	·
O=c1[nH]c(-c2ccccc2)nc2sc(-c3ccccc3)cc12	-8	31	26*	0	29*	-1	-29	-35
O=C(/C=C/c1ccccc1)c1ccc2c(c1)OCO2	16	1	-2	3	-4	0	·	·
CCN(Cc1ccccc1)c1ccc(/C=N/NC(=S)NC(C)C)cc1	7	8	30*	2	23*	-4	0	2
CCCCNC(=S)NNC(=O)c1csc(C)c1CC	1	8	1	0	-3	-1	·	·
COc1ccc(Nc2oc(-c3cccs3)nc2C#N)cc1	42	-7	53*	1	16	1	-30	-30
COc1ccc(C2C3=C(CC(C)(C)CC3=O)Nc3c2c(=O)n(C)c(=O)n3C)cc1OC (stereo unspecified)	-8	19	27*	-2	6	0	-28	-24
CCCN(CCC)c1ccc(/C=N/NC(=O)CN2CCOCC2)cc1	4	3	-5	5	-10	3	·	·
C=CC[C@@H](CC(=O)N(CCO)Cc1ccccc1)C(=O)N[C@H](C)COC(=O)[C@@H](CC=C)Cc1ccc(F)cc1	·	6	27*	4	0	5	2	1
